# Screens from PubChem BioAssay.
# TAAR1 agonist – human TAAR1 agonists, primary screen, Fluo-8 calcium fluorescence, CHO RD-HGA16 cells; hit rate 0.99% among 360,000; vehicle wells 0%, saturating PEA agonist 100%; activation, % at 3 µM;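 active = activation above the mean activation of all test compounds in the run plus 3 SD, cut at about 38% in these data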
# Target sequence (Q96RJ0 whole entry, looked up): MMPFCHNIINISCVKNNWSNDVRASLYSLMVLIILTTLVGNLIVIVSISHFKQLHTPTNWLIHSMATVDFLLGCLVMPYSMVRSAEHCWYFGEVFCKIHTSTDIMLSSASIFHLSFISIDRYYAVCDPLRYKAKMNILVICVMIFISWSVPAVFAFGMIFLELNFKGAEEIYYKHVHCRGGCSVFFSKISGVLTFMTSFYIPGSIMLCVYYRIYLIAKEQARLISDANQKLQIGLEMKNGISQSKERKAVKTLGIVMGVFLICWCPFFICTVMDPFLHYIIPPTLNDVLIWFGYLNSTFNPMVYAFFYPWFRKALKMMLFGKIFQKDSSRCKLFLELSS
#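 Assay system: CHO-derived RD-HGA16 cells with stable Gα16 and human TAAR1; timing: 17-24 h seeding, 75 min 37 °C dye, 30 min RT; read-out: % activation from peak over basal fluorescence ratio, DMSO-to-PEA scaled; measured by: kinetic Fluo-8 calcium fluorescence; benchmarks: low control DMSO, high control PEA (EC100); doses: 3 µM single concentration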
# OX1R antag-1 – antagonists of human orexin 1 receptor (OX1R); Orexin/Hypocretin receptor type 1 (Homo sapiens), O43613; OX1R-expressing cells, FRET antagonist read-out; inhibition, % at 6.6 µM; hit rate 1.8% among 330,000; in the data active = inhibition mostly above about 38%, no sharp cut-off; inactive = mostly below about 40%;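 note: 0% = agonist challenge alone and 100% = reference antagonist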
# OX1R antag-2 – OX1R (HCRTR1) antagonists, primary screen, fluorescence, CHO/OX1R cells, Fluo-8 calcium, orexin A; Orexin/Hypocretin receptor type 1 (Homo sapiens), O43613; Fluo-8 calcium fluorescence; inhibition, % at 5 µM; hit rate 0.43% among 330,000; AID 434989, 2010;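 active = inhibition above its plate's threshold, mean inhibition of all tested compounds on the plate plus 3 SD, cut at about 37% in these data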;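 note: 0% = orexin A challenge wells and 100% = SB-334867-A antagonist wells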
# CHO parental Ca – ATP-evoked calcium signal inhibitors, parental CHO, primary screen, counter-screen for OX1R antagonist project, cell-based, fluorescence, Fluo-8 calcium dye. AID 463079, 2010. hit rate 0.63% among 330,000. parental CHO-K1, ATP-induced calcium, Fluo-8 fluorescence. inhibition, % at 5.6 µM;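 active = inhibition above that plate's mean sample inhibition plus 3 SD, cut at about 26% in these data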;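 note: 0% = ATP-challenged DMSO wells and 100% = DMSO wells without ATP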
#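 material = parental CHO cells | also added = ATP as calcium-mobilizing challenge | dosing = single point at 5.6 µM | detection = intracellular calcium via Fluo-8 no-wash fluorescent dye | read-out = % inhibition | benchmarks = low control ATP plus DMSO, high control DMSO only | repeats = one well per compound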
# GPR7 antag – GPR7 receptor antagonists, primary screen, cell-based, fluorescence, single concentration. GPR7-expressing cells, fluorescence antagonist assay. inhibition, % at 4.4 µM. hit rate 1.1% among 290,000. AID 1861, 2009; in the data active = inhibition above about 16%, passing the limit was not always enough;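 note: cells stimulated with the agonist NPW; 0% = agonist with vehicle and 100% = vehicle without agonist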
# TAAR1 antagonist – human TAAR1 antagonists, primary screen, Fluo-8 calcium fluorescence, CHO RD-HGA16 cells | antagonist | hit rate 1.5% among 360,000 | inhibition, % at 3 µM;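 active = inhibition above a per-plate cutoff, the mean inhibition of test compounds on that plate plus 3 SD, cut at about 49% in these data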;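 note: 0% = DMSO plus EC80 beta-PEA response and 100% = DMSO alone without agonist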
#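 Assay system: RD-HGA16 CHO cells with stable hTAAR1 and Gα16 / Reagent: EC80 β-phenethylamine stimulus / Doses: 3 µM, single point / Timing: dye loading 75 min at 37 °C, then 30 min room temperature / Measured by: Fluo-8 intracellular calcium dye fluorescence, real-time kinetic reads / Controls: vehicle wells and EC80 agonist wells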
# An asterisk follows results filed as active; . = no result shown. In the library only some 4.6% were active in any assay of this set; here they are far more common.
SMILES,TAAR1 agonist,OX1R antag-1,OX1R antag-2,CHO parental Ca,GPR7 antag,TAAR1 antagonist
CCOC(=O)C1(C)CCN1C(=O)c1ccc(C(F)(F)F)cc1 (stereo not drawn),3.5,.,.,.,.,-22.4
Cc1cc(Cl)ccc1OCC(=O)Nc1ccccc1NS(=O)(=O)c1cccs1,2.1,40.6*,-7.9,13.6,-13.2,10.8
CC(C)(C)OC(=O)N1CCC(Cc2cc(-c3ccccc3)no2)(C(=O)O)CC1,0.3,26.5,-13.0,-8.9,-2.1,-7.5
CC[C@H](C)[C@@H](C(=O)NCCCCCCCCCCC(=O)N1CCN(C(=O)OC(C)(C)C)CC1)n1cc(CCCCCNC(=O)OC(C)(C)C)nn1,18.2,13.2,31.8,42.5*,.,60.4*
CCOC(=O)[C@H]1[C@H]2COc3ccc(Cl)cc3[C@@H]2N2C(=O)c3cc(F)c(F)cc3NC(=O)[C@@]12C,3.1,7.9,-21.5,-16.1,.,13.0
Cc1ccc(-n2nnnc2C(Cl)(Cl)c2nnnn2-c2ccc(C)cc2)cc1,32.6,18.7,55.2*,47.9*,-6.2,25.8
Cc1cc(C)c(NC(=O)CNC(=O)c2cc(C3CC3)nc3c2cnn3C(C)C)c(C)c1,5.1,.,.,.,.,-2.2
O=C(Cc1cccs1)NCCSc1c(-c2ccc(Cl)cc2)[nH]c2ccccc12,1.0,13.8,-19.8,-3.2,19.2*,49.0*
Cn1cc(C(=O)N/N=C/c2ccc3c(c2)OCO3)c2ccccc21,10.2,43.1*,11.2,-4.5,1.1,8.6
CC(NC(=O)CN(C)Cc1cccs1)c1ccccc1 (stereo not drawn),11.2,4.5,2.6,-3.7,-9.6,-0.5
Cc1ccc(S(=O)(=O)Nc2nc3cc(C)c(C)cc3[nH]2)cc1,5.4,21.9,-2.2,-18.9,-6.3,11.5
O=c1c2ccccc2nc(-c2ccco2)n1Cc1ccccc1,16.4,6.5,-17.5,-17.8,-5.0,25.3
CCCCC[C@H](C)N1C[C@@H](COCc2ccccc2)Oc2cc(N3CCC[C@H]3C(N)=O)ccc2S1(=O)=O,38.9*,.,.,.,.,-32.4
CC(=O)N1CCN(c2ccccc2NC(=O)COc2ccc(Cl)cc2Cl)CC1,29.7,36.7,-23.0,-8.0,18.5*,39.6
COc1ccc(-c2oc3c(OC)c(OC)c(OC)c(O)c3c(=O)c2OC)cc1OC,0.7,14.6,-24.6,-20.4,-22.1,37.5
CCC(c1nnc(SCC(=O)NCCc2ccc(Cl)cc2Cl)o1)N(C)C (stereo not drawn),1.0,18.6,-28.1,-18.1,7.1,10.9
Cc1ccc2c(c1)-c1c(cnn1CC(=O)N(Cc1ccco1)C1CCCCC1)CO2,-1.0,52.2*,-13.2,-12.3,-3.5,8.3
Cc1cccc(OC2CCN(Cc3nc(CC4CC4)no3)CC2)c1,1.0,14.4,-15.1,-9.5,20.4*,-2.2
CC1=C(C(=O)N2CCOCC2)CC(CC(=O)NCc2cccs2)C(=O)N1CCC1=CCCCC1 (stereo not drawn),0.4,.,.,.,.,-27.3
COc1ccc(C2(O)CCN(CC(=O)Nc3nc(-c4ccccc4)cs3)CC2)cc1,12.9,4.0,-21.1,-16.8,0.9,51.3*
Cc1ccc(SCCNC(=O)c2ccc(C)c(S(=O)(=O)Nc3cccc(C)c3)c2)cc1,10.3,38.1*,30.1,-7.4,-11.7,38.2
COc1cccc(C(C(=O)NC2CCCCC2)N(C(=O)c2ccco2)c2ccccc2OC)c1 (stereo not drawn),-2.9,48.5,-16.5,-16.2,12.6,10.2
COc1ccc(-c2csc(NC(=S)NC(=O)c3ccco3)n2)cc1,3.4,7.9,-0.9,-5.2,-11.6,12.7
CCc1ccc(OCC(=O)OC(C)C(=O)Nc2ccc(Cl)cn2)cc1 (stereo not drawn),24.1,9.1,-28.3,-27.9,.,3.3
COc1ccc(-n2ccnc2CN2CCCC(CO)(Cc3cccc(OC)c3)C2)cc1 (stereo not drawn),4.5,41.1,-32.8,-21.2,-8.8,-4.9
COc1ccc(-c2cc(=O)n(CCC#N)[nH]2)cc1,0.4,17.2,2.6,3.9,-6.9,-29.9
CCCN1CCCC[C@H]1C(=O)Nc1c(C)cccc1C,0.3,9.5,-1.9,7.1,.,-1.2
CCCNC(=O)C1(O)c2cc(Br)ccc2NC(=O)N1c1ccc(Cl)cc1 (stereo not drawn),3.5,3.2,18.7,-13.1,10.8,-11.8
